# Results gathered from unrelated publications.
# Matrix: plasma
Structure (SMILES),system,conditions,endpoint,value
Cc1ncsc1-c1ccc([C@H](CC(=O)N2CCN(c3ccc(C#Cc4ccc(C(=O)N5CCC(n6cc(-c7ccc8c(c7)CCN8C(=O)Cc7cccc(OC(F)(F)F)c7)c7c(N)ncnc76)CC5)cc4)cn3)CC2)NC(=O)[C@@H]2C[C@@H](O)CN2C(=O)[C@@H](NC(=O)C2(F)CC2)C(C)(C)C)cc1,male C57BL/6 mouse,"intravenous, 1 mg/kg",clearance,2.3 mL/min/kg
OCc1ccc(-c2nn(Cc3ccccc3)c3ccccc23)o1,male CD-1 mouse,"intravenous, 5 mg/kg",C0,5100 ng/mL
OCc1nc2ccc(NCc3ccc(C(F)(F)F)cc3)cc2[nH]1,male BALB/c mouse,"intravenous, 1 mg/kg",CL/F,61.7 mL/min/kg
CCOC(=O)C1=C(CN2CCC[C@@H]2C(=O)Nc2ccc(B(O)O)cc2)NC(c2nccs2)=N[C@H]1c1ccc(F)cc1Br,CD-1 mouse,"intravenous, 2 mg/kg",C0,2160 ng/mL
C[C@H]1Oc2cc(cnc2N)-c2c(nn(C)c2C#N)CN(C)C(=O)c2ccc(F)cc21,male Sprague-Dawley rat,"oral, 10 mg/kg, single dose",Tmax,1.36 h
COc1ccc(N(Cc2csc(-c3ccccc3)n2)C(=O)CCCCCC(=O)NO)cc1,female Sprague-Dawley rat,"oral, 30 mg/kg",Tmax,1 h
Cc1ncsc1-c1ccc([C@H](C)NC(=O)[C@@H]2C[C@@H](O)CN2C(=O)[C@@H](NC(=O)CCc2ccc(C#Cc3ccc(C(=O)NCCCn4cc(-c5ccc6c(c5)CCN6C(=O)Cc5cccc(OC(F)(F)F)c5)c5c(N)ncnc54)cc3)cn2)C(C)(C)C)cc1,male C57BL/6 mouse,"intravenous, 1 mg/kg",clearance,2.5 mL/min/kg
CN(C)C(=O)c1cc2cnc(Nc3ccc(-c4ccc5c(=O)cc(N6CCOCC6)oc5c4)cc3)nc2n1C1CCCC1.Cl,BALB/c mouse,"oral, 20 mg/kg",CL/F,43.3 mL/min/kg
NCc1cc2c(cc1F)C(=O)N(C1CCC(=O)NC1=O)C2 (centres unmarked),male CD-1 mouse,"intravenous, 1 mg/kg",C0,2000 ng/mL
NCc1ccc(-c2nn(Cc3ccccc3)c3ccccc23)o1,male CD-1 mouse,"intravenous, 5 mg/kg",C0,1520 ng/mL
Cc1ccc(OCC(=O)N[C@@H](Cc2c[nH]c3ccccc23)C(=O)OC(C)C)cc1,male Sprague-Dawley mouse,"oral, 20 mg/kg",clearance,32.3 mL/min/kg
COc1cc(-c2cc(C(C)=O)n3ccccc23)c(OC)cc1Cn1ccnc1,male Sprague-Dawley rat,"intravenous, 5 mg/kg",Tmax,0.016 h
O=C1CCC(N2Cc3cc(CO)c(F)cc3C2=O)C(=O)N1 (centres unmarked),male CD-1 mouse,"intravenous, 1 mg/kg",C0,2190 ng/mL
C=CCn1c(=O)c2cnc(Nc3ccc(N4CCN(C)CC4)cc3)nc2n1-c1ccc2c(n1)[C@@](O)(CC)CC2,dog,"oral, 10 mg/kg",Cmax,2100 nM
